This is a sample that favours compounds with a hit; in the whole collection about 1.1% have one here.
Rin1-Abl PPI inh: inhibitors of Rin1-Abl protein binding, primary screen, biochemical, TR-FRET; AID 588664, 2011; inhibition, % at 7.35 µM; Tyrosine-protein kinase ABL1 (Homo sapiens) + Ras and Rab interactor 1 (Homo sapiens), …; 360,000 compounds, 0.4% hits; in the data active = inhibition above about 5%, passing the limit was not always enough
CAL PDZ FP-1: untagged CAL PDZ binding inhibitors, primary screen, biochemical, fluorescence polarization, HTS | Golgi-associated PDZ and coiled-coil motif-containing protein (Homo sapiens), Q9HD26 | purified CAL PDZ, TMR-peptide fluorescence polarization, 1 h | inhibition, % at 24.9 µM | 300,000 compounds, 0.92% hits;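 active = mean inhibition of at least 30% with at least half of replicates also reaching 30%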
ERAP1 HTS inh: human ERAP1 aminopeptidase inhibitors, primary screen, biochemical, single point, plate reader. Endoplasmic reticulum aminopeptidase 1 (Homo sapiens), Q9NZ08. recombinant ERAP1, Leu-AMC fluorescence, 60 min. inhibition, % at 10.7 µM. 340,000 compounds, 0.15% hits;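 active = mean replicate inhibition of at least 30%, or all replicates individually reaching that 30% level; inactive = mean below 30% and not every replicate reaching it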
CAL PDZ FP-2: CAL PDZ peptide-binding inhibitors, primary screen, biochemical, fluorescence polarization, Cer-tagged CAL PDZ, HTS. Golgi-associated PDZ and coiled-coil motif-containing protein (Homo sapiens), Q9HD26. purified CAL PDZ, TMR-peptide fluorescence polarization, 1 h. inhibition, % at 20 µM. 330,000 compounds, 0.02% hits. AID 504414, 2011;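 active = highest replicate inhibition of at least 40%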
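System: tagged CAL PDZ domain. Schedule: 1 h room-temperature incubation prior to read. Signal: fluorescence polarization (mP). Measure: percent inhibition from loss of millipolarization.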
ERp5 inh: inhibitors of ERp5-driven insulin aggregation, primary screen, biochemical, turbidity, absorbance 650 nm, single point | 90 min | inhibition, % at 9.99 µM | AID 651711, 2012 | 350,000 compounds, 0.05% hits;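 active = mean replicate inhibition above about 25%, with every replicate also reaching it, limit read from the data, passing the limit was not always enough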
PDI inh: inhibitors of human PDI, primary screen, biochemical, turbidity, single point, plate reader. 350,000 compounds, 0.052% hits. AID 588391, 2011. inhibition, % at 10 µM. Protein disulfide-isomerase (Homo sapiens), P07237. PDI insulin aggregation turbidity, A650, 90 min;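 active = mean inhibition across replicates of 30% or more, whatever share of single replicates reach that level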
Target sequence (P07237 whole entry, looked up): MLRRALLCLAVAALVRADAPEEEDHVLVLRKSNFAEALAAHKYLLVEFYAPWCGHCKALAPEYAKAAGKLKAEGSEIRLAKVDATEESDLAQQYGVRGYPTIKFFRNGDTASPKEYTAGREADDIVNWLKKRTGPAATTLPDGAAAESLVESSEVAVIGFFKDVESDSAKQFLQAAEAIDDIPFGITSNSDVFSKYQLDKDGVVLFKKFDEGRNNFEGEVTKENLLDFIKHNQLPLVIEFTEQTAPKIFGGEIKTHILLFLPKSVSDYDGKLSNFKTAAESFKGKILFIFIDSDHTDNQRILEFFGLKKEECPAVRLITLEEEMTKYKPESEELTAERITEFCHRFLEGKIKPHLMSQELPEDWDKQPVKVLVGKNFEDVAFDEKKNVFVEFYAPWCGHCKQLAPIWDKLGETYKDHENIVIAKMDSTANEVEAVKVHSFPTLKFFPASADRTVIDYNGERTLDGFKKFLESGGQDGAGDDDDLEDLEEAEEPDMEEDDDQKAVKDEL
A number is an active result; i = inactive; nt = not tested or not shown; ! = repeats disagree.

SMILES	Rin1-Abl PPI inh	CAL PDZ FP-1	ERAP1 HTS inh	CAL PDZ FP-2	ERp5 inh	PDI inh
C=CCn1cnnc1SCC(=O)NCC1COc2ccccc2O1 (centres undefined)	i	i	i	i	i	i
O=C(CSc1nnc(-c2ccc(Br)cc2)n1C1CCCCC1)N1CCCC1	i	56	nt	i	nt	i
COc1ccc(C#Cc2ccc3c(c2)[C@H]2[C@H](CCN2C(=O)C2CCC2)[C@@H](CO)N3)cc1	nt	nt	i	nt	i	nt
CN(C)S(=O)(=O)c1cc(NC(=O)Cn2ccsc2=N)ccc1Cl	i	101	i	i	i	i
Cc1ccc(N2C(=O)c3ccccc3C2=O)cc1	i	i	i	i	i	i
CSc1ccccc1OCc1cc(C(=O)N(C)Cc2nonc2C)no1	i	36	i	i	i	i
CCC(=O)NCc1cc(-c2nn(C)c(=O)c3ccccc23)ccc1C	i	i	nt	nt	nt	i
C[C@H]1CN([C@@H](C)CO)S(=O)(=O)c2ccc(C#CC(C)(C)O)cc2O[C@H]1CN(C)Cc1ccc(-c2ccccc2)cc1	nt	nt	i	nt	i	nt
Cc1noc(C)c1NC(=O)N[C@@H]1CC[C@@H](CC(=O)Nc2ccccc2)O[C@@H]1CO	nt	nt	i	nt	i	nt
O=C(Nc1ccccc1C(=O)N1CCN(c2ccccc2)CC1)c1ccco1	i	47	nt	i	nt	i
CC(C)c1ccc(S(=O)(=O)N2CCN(C(=O)c3cccc(F)c3)CC2)cc1	i	46	nt	i	nt	i
O=C(C[C@@H]1CC[C@@H]2[C@H](COC[C@H](O)CN2C(=O)c2ccccc2F)O1)N1CCN(c2ccccc2)CC1	nt	nt	i	nt	i	nt
CC(NC(=O)CCC(=O)NCc1ccc(F)cc1)c1ccccc1 (centres undefined)	i	88	i	i	i	i
CCOC(=O)CCn1c(=S)n(CCC(=O)OCC)c2ccccc21	i	55	i	i	i	i
COc1ccccc1C(=O)Nc1ccc2c(c1)C(=O)N(C)[C@H]1CC[C@H](CC(=O)NCCc3ccncc3)O[C@H]1CO2	nt	nt	i	nt	i	nt
COc1ccccc1NS(=O)(=O)c1ccc(C(=O)N2CCN(c3ccccn3)CC2)cc1	i	i	i	i	26.9	i
Cc1ccccc1N1CC(O)(c2cccs2)[N+]2=C1CCCC2 (centres undefined)	i	86.5	i	i	i	i
C[C@@H]1CCCCO[C@@H](CN(C)C(=O)NC2CCCCC2)[C@H](C)CN([C@H](C)CO)C(=O)c2cc(NC(=O)Cc3ccccc3)ccc2O1	nt	nt	i	nt	i	nt
O=C(OCC(=O)N1CCN(C(=O)c2ccco2)CC1)c1cc(S(=O)(=O)Nc2ccc(Cl)cc2)ccc1O	i	53	i	i	i	i
COc1cccc(CN2CC(C(=O)NCCc3ccccc3C(F)(F)F)CCC2=O)c1 (centres undefined)	i	57	i	i	i	i
Cn1c(SCC(=O)NNC(=O)c2ccc(Br)cc2)nnc1-c1cccnc1	i	63	i	i	i	i
C[C@H]1CCCCO[C@H](CN(C)C)[C@@H](C)CN([C@@H](C)CO)C(=O)c2cc(NC(=O)CCCCCC(=O)Nc3ccccc3N)ccc2O1	nt	nt	i	nt	i	nt
COc1ccc(-c2nnn(CC(=O)N(CCN3CCOCC3)C(C(=O)NC3CCCCC3)c3ccco3)n2)cc1 (centres undefined)	i	i	i	i	i	i
Cc1ccc(OCC(=O)Nc2c(C)ccc3nsnc23)cc1	i	52	i	i	i	i
COC(=O)C[C@H]1CC[C@@H]2[C@H](COc3ccc(NS(=O)(=O)c4ccccc4Cl)cc3C(=O)N2C)O1	nt	nt	i	nt	i	nt
SMILES	Rin1-Abl PPI inh	CAL PDZ FP-1	ERAP1 HTS inh	CAL PDZ FP-2	ERp5 inh	PDI inh
C=CCn1c(=S)[nH]c2scc(-c3cccs3)c2c1=O	i	i	i	i	i	i
O=C(C[C@H]1C=C[C@H](NC(=O)C2CCC2)[C@H](CO)O1)Nc1nccs1	nt	nt	i	nt	i	nt
Cc1cc(F)c(F)cc1C(=O)N1CCCC1	i	53	i	i	i	i
COc1ccc(NC(=O)CSc2nnc(NC(=O)C3CC3)s2)cc1OC	i	i	i	i	26.1	i
COc1cc2[nH]c(=S)n(Cc3ccc(C)cc3)c(=O)c2cc1OC	i	39.8	i	i	i	i
CCOc1ccc(NC(=O)CN2CCN(CC(=O)Nc3ccccc3OC)CC2)cc1	i	123	i	nt	i	i
C/C=C/c1ccc2c(c1)O[C@H](CN(C)C(=O)C1CCOCC1)[C@@H](C)CN([C@H](C)CO)S2(=O)=O	nt	nt	i	nt	i	nt
CC1=CC(C)(C)Nc2ccc(OC(=O)C(Cc3ccccc3)N3C(=O)c4ccccc4C3=O)cc21 (centres undefined)	i	68	nt	i	nt	i
CCCC(=O)NC(=S)Nc1ccccc1F	6.3	i	nt	i	nt	i
O=C(N/N=C/c1ccoc1)c1cc(Br)ccc1O	i	i	i	i	i	i
CCOc1ccc(N)c(SSc2cc(OCC)ccc2N)c1	i	i	38	i	i	i
O=c1[nH]c(=O)c2[nH]c(=S)n(-c3ccccc3)c2[nH]1	i	i	37	i	i	i
COC(=O)CN(C(=O)CSc1nnc(-c2cccc(OC)c2)o1)c1ccc(OC)cc1	i	i	nt	i	nt	i
CCCNC(=O)[C@@H]1[C@@H](CO)[C@@H]2Cn3c(ccc(-c4ccccc4)c3=O)[C@@H]2N1CC	nt	nt	i	nt	i	nt
CC(=O)N(/C=C1\SC(=S)N(c2ccccc2)C1=O)c1ccccc1	i	34.9	nt	i	i	i
Cc1ccc(-n2nc3c(c2NC(=O)c2ccco2)CS(=O)(=O)C3)cc1	i	i	i	i	i	i
COc1ccc(-c2nnn(CC(=O)N(CCN3CCOCC3)C(C(=O)NC3CCCC3)c3ccco3)n2)cc1 (centres undefined)	i	52.7	i	i	i	i
Cc1cc([N+](=O)[O-])ccc1NCc1ccc2c(c1)OCCO2	i	i	i	i	i	i
CC(C)CC(CO)NS(=O)(=O)c1cccc(Cl)c1F (centres undefined)	i	i	i	i	i	i
C[C@@H]1CCCCO[C@@H](CN(C)Cc2ccc(C(=O)Nc3ccccc3N)cc2)[C@@H](C)CN([C@H](C)CO)C(=O)c2cc(NS(=O)(=O)c3cccs3)ccc2O1	nt	nt	i	nt	70	nt
Cc1ccc(-c2cnc3c(c2)C(=O)N([C@@H](C)CO)C[C@@H](C)[C@H](CN(C)CC2CCCC2)O3)cc1	nt	nt	i	nt	i	nt
C[C@H](CO)N1C[C@H](C)[C@H](CN(C)S(=O)(=O)c2cn(C)cn2)Oc2ccc(NC(=O)Nc3ccccc3)cc2CC1=O	nt	nt	i	nt	i	nt
N#Cc1c(N)c(C#N)c(-c2ccc(O)cc2)c2c1CCCC2	i	75	nt	i	nt	i
COC(=O)c1ccccc1-c1c2ccc(=N)cc-2oc2cc(N)ccc12	i	nt	i	109	i	i
COc1ccc(C(=O)Nc2nc(-c3cccs3)c(NC(C)=O)s2)cc1	i	i	nt	nt	nt	i
